An excerpt weighted towards active compounds, which were near 0.95% of everything screened.
SUMO HTRF inh: inhibitors of in vitro SUMOylation cascade, primary screen, biochemical, HTRF, uHTS; HTRF SUMOylation assay, SAE1/SAE2 + UBC9; SUMO-conjugating enzyme UBC9 (Homo sapiens), P63279; inhibition, % at 35 µM; hit rate 0.36% among 290,000; in the data active = inhibition above about 50%, passing the limit was not always enough; inconclusive = no clear call, values can overlap the other calls
HKDC1 inh: HKDC1 hexokinase inhibitors, primary screen, biochemical, fluorescence, uHTS; Q2TB90; recombinant HKDC1, G6PDH/diaphorase resazurin coupled fluorescence; inhibition, % at 20 µM; hit rate 0.16% among 340,000; AID 493160, 2011;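 active = inhibition above about 35% when tested at 20 µM, limit read from the data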;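 also: plate controls were DMSO wells with enzyme for no effect and DMSO wells lacking enzyme for full effect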
Target sequence (Q2TB90 whole entry, looked up): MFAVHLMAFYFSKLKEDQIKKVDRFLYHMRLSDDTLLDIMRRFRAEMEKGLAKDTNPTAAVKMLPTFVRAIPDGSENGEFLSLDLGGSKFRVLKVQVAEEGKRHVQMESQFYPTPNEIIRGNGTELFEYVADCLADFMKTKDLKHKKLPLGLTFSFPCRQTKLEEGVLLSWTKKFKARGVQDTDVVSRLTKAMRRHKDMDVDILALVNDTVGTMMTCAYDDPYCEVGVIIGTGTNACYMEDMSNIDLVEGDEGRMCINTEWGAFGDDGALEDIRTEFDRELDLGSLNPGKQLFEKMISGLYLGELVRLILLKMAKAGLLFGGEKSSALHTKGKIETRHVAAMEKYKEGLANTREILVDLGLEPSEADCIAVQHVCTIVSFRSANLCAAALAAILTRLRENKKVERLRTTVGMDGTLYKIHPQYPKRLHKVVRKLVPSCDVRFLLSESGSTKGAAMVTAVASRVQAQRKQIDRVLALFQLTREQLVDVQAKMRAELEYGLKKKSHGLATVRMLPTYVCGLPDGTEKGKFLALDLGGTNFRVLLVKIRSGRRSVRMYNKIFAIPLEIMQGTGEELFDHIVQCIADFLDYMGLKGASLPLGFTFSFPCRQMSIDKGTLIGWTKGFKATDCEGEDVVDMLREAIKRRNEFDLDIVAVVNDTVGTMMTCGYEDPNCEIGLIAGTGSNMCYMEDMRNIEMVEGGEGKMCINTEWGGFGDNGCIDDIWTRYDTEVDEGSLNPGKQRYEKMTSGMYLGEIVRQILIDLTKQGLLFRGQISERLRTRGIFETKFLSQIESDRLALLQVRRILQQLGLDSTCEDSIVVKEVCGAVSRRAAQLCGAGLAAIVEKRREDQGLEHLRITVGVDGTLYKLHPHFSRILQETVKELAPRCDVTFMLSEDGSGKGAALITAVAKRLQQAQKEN
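Assay system – recombinant HKDC1 (HK5) hexokinase enzyme, produced in-house · Input – HKDC1 at 5 µg/mL · Reagent – glucose plus 1 mM ATP as hexokinase substrates · Timing – 90 min reaction incubation at room temperature, dark · Measured by – G6PDH/diaphorase-coupled fluorescence, 1 mM NADP, 100 µM resazurin, 525/613 nm · Benchmarks – DMSO-enzyme wells negative, buffer-substituted wells positive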
p97 ATPase inh: inhibitors of human p97 ATPase, primary screen, biochemical; hit rate 0.42% among 220,000; Transitional endoplasmic reticulum ATPase (Homo sapiens), P55072; AID 1481, 2009; inhibition, % at 8 µM; recombinant p97 ATPase, Kinase-Glo ATP luminescence, 3 h; in the data active = inhibition above about 15%;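 also: 0% = DMSO vehicle and 100% = wells lacking enzyme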
Diaph inh CS: diaphorase inhibitors and chemical oxidizers, primary screen, counter-screen for diaphorase-coupled primary assays, biochemical, uHTS, resorufin fluorescence; diaphorase resazurin-to-resorufin fluorescence, NADH, 16 min; bacterial (C. kluyveri) enzyme, not human; inhibition, % at 20 µM; hit rate 0.69% among 190,000; AID 1217, 2008;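 active = primary screen inhibition at 20 µM above a set limit, cut at about 50% in these data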;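 also: plate controls were DMSO with full reaction for no effect and wells lacking NADH for full effect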
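Test system: bacterial diaphorase enzyme (C. kluyveri); Quantity: 0.14 U/mL diaphorase, enzyme working solution; Times: reaction incubation of 16 min at room temperature; Measured by: fluorescence of resorufin formed from resazurin, Ex 544/Em 590 nm; Benchmarks: positive control minus NADH, DMSO neutral control.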
G6PDH counter: L. mesenteroides G6PDH inhibitors, counter-screen for G6PDH-coupled screening assays, biochemical, Leuconostoc mesenteroides enzyme | Purified L. mesenteroides G6PDH, diaphorase/resazurin coupled fluorescence, 45 min | inhibition, % at 5 µM | hit rate 0.12% among 200,000 | glucose-6-phosphate dehydrogenase [Leuconostoc mesenteroides] | AID 1020, 2008; in the data active = inhibition above about 50%
Active calls of the source: *; ? = inconclusive; . = not tested or not shown.

SMILES	SUMO HTRF inh	HKDC1 inh	p97 ATPase inh	Diaph inh CS	G6PDH counter
CCC(C)n1c(C)nc2c(c1=O)c1nc3ccccc3nc1n2CCC1=CCCCC1 (centres undefined)	19.3	-8.3	-2.4	64.1*	-0.8
O=[N+]([O-])c1ccc(Cl)c(C2Nc3cccc4cccc(c34)N2)c1	50.5	14.9	9.0	57.4*	6.8
Cc1ccc(S(=O)(=O)O/N=C2\CCCc3ccccc32)cc1	13.0	16.7	2.0	32.1	8.1
O=c1oc2ccccc2c(Nc2ccccc2O)c1[N+](=O)[O-]	14.9	-7.1	0.8	58.5*	18.8
Cc1cccc(N2CCc3c2nc2ccc(Br)cc2c3N)c1	17.1	8.1	1.4	77.8*	7.0
C#CCOCCOCCOCCNc1nc(N2CCN(C(=O)[C@H](CCCCN)n3cc([C@@H](N)CO)nn3)CC2)nc(N2CCN(C(=O)[C@H](Cc3cc4ccccc4[nH]3)n3cc([C@@H](N)Cc4ccc(O)cc4)nn3)CC2)n1	-1.0	.	7.3	-59.5	7.8
O=C(N/N=C/c1ccc(O)c(O)c1O)/C(=C/c1ccc([N+](=O)[O-])cc1)NC(=O)c1ccccc1	48.7	24.6	5.3	73.6*	1.8
CCCCOc1ccc(/C=C/C(=O)Nc2ccc(C(N)=O)cc2)cc1	50.9*	3.8	6.8	14.4	-1.6
COc1ccc(-c2csc(NC(=S)NC(=O)c3cccs3)n2)cc1OC	25.0	1.2	9.2	59.2*	-27.8
NN1C(=O)/C(=C\c2ccco2)SC1=S	91.4	-3.6	0.4	.	.
Nc1ccc2nn(-c3ccccc3)nc2c1	66.1*	7.7	7.1	60.4*	32.5
CC(NC(=O)C(=O)NCCc1c[nH]c2ccccc12)c1ccccc1 (centres undefined)	5.5	-6.2	.	.	.
Nc1ccc2nn(-c3cccc4ccccc34)nc2c1	57.5*	11.4	10.1	41.4	47.0
Cc1cc(NS(=O)(=O)c2c(C)[nH]c(=O)[nH]c2=O)ccc1Br	1.8	-2.1	.	.	.
C=C[C@](C)(CC[C@@]1(C)C(C)CC(OC2OC(C)C(OC3OC(COC(C)=O)C(O)C(O)C3O)C(O)C2O)[C@@]2(C)C(C)=CCCC12)OC1OC(C)C(O[C@@H]2O[C@@H](C)C(O)C(O)[C@H]2O)C(O)C1O (some centres undefined)	.	-3.9	.	.	.
CC(C)(C)NS(=O)(=O)c1ccc(CCC(=O)NCc2ccccn2)cc1	-5.7	-1.6	.	.	.
COc1ccccc1OCc1nn[nH]n1	9.3	-2.9	.	.	.
O=C1CC2CCCN2C=C1I (centres undefined)	.	2.4	.	.	.
CSc1cc(-c2ccc(Cl)cc2)[nH]c(=O)c1C#N	20.6	7.7	0.3	6.9	-2.2
O=C(Cn1c(CCCO)nc2ccccc21)Nc1ccccc1-c1ccccc1	-1.1	-5.6	.	.	.
CCCOc1cc2c(C#N)c(N3CCCC3)nc(N)c2c(N)n1	.	24.1	.	.	.
CN(C)S(=O)(=O)c1cccc(N=C2SCCN2Cc2ccccc2)c1	-10.2	-4.5	-0.6	.	.
O=C1/C(=C\c2ccc(O)c(O)c2)C(c2ccccc2)=NN1c1ccccc1	27.4	12.2	9.3	64.6*	17.2
O=C(CSc1nnc(-c2cccnc2)o1)Nc1cccc(F)c1	.	3.7	.	.	.
COc1ccc(NC(=O)C(=O)N/N=C\c2ccc(CNC(=O)C(=O)Nc3ccc(C)c(C)c3)o2)c(OC)c1	58.0*	-3.8	.	.	.
SMILES	SUMO HTRF inh	HKDC1 inh	p97 ATPase inh	Diaph inh CS	G6PDH counter
CC1=C(C#N)C(=O)N(C2CCS(=O)(=O)C2)C(=O)/C1=C\c1ccc(C)o1 (centres undefined)	61.2*	.	11.5	.	.
O=c1[nH]c(Nc2ccccc2)cc2cc(Br)ccc12	.	8.4	.	.	.
CCOc1ccccc1-c1c2cc(O)c(=O)cc-2oc2cc(O)c(O)cc12	26.1	18.3	4.3	49.3	-14.8
O=C(COc1coc(CN2CCN(c3ccc(F)cc3)CC2)cc1=O)NCC1CCCO1 (centres undefined)	.	-1.9	.	.	.
O=C(COC(=O)/C=C/c1ccc(OC(F)F)cc1)Nc1cccc(S(=O)(=O)N2CCOCC2)c1	.	-2.0	.	.	.
CCOC(=O)N1CCN(c2cc(NCCC(=O)O)c3c4c(onc24)-c2ccccc2C3=O)CC1	-55.5	37.1*	4.9	56.7*	-6.5
CCCSc1nc2sc3c(c2c(=O)[nH]1)CCN(Cc1ccccc1)C3	14.7	-1.9	11.5	54.5*	-43.6
Nc1ncnc2c1ncn2[C@@H]1O[C@H](COP(=O)(O)O)[C@@H](O)[C@H]1O	62.2*	-4.2	.	.	.
O=c1sc2ccccc2n1COc1ccccc1	3.6	-4.2	1.3	69.5*	-0.4
Cc1ccc2[nH]c3c(c2c1)CCc1cn[nH]c1-3	27.1	20.1	-5.3	69.7*	-45.4
c1ccc(CSc2nc3ncncc3[nH]2)cc1	-1.6	-9.5	6.2	.	.
CC(=O)N1CCC2(CC1)C/C(=N\NC(=S)Nc1ccc(C)cc1)c1cc(O)ccc1O2	3.8	4.6	3.4	54.4*	1.0
CS(=O)(=O)C1=NSC2=NC(=O)/C(=C\c3cccn3-c3ccc(Cl)cc3)C(=N)N21	33.8	22.7	-4.3	51.0*	-1.1
O=C(NCCC1=CCCCC1)c1ccc([N+](=O)[O-])cc1	-0.2	2.6	-2.1	-6.8	11.3
COc1cc(/C=N\Nc2nc3ccccc3[nH]2)cc(OC)c1OC	9.9	-5.3	-1.1	-18.4	8.2
C/C(=N/Nc1ccc(C(=O)O)cc1)c1ccc(O)c(O)c1O	11.6	2.9	3.4	61.1*	24.8
CN(C(=O)C1CCC(=O)N(CCc2ccc(Cl)cc2)C1)C1CCOCC1 (centres undefined)	9.5	-5.9	.	.	.
CCOC(=O)c1nn(-c2ccc(OC)cc2)c(=O)c2c(N)scc12	7.0	10.2	1.1	23.7	-26.3
Nc1ccc2c3c(cccc13)CC2	31.9	11.9	6.4	55.6*	40.3
Cc1cccc(C(=O)N2CCN(Cc3nc4sc5c(c4c(=O)[nH]3)CCCC5)CC2)c1	15.9	-5.0	.	.	.
CC1CCCN(C(=S)SCC(=O)c2cc(Br)cc(Br)c2O)C1 (centres undefined)	22.7	-15.0	5.9	61.5*	22.7
COc1ccc(N2C(=O)NC(NS(=O)(=O)c3ccccc3)(C(F)(F)F)C2=O)cc1 (centres undefined)	5.8	-4.0	.	.	.
Cc1ccc(-c2[nH]c(=S)[nH]c(=O)c2C#N)cc1	12.1	-6.3	0.6	78.1*	9.5

From PubChem
